Key:
[1] = target: Sodium-dependent serotonin transporter (Rattus norvegicus, UniProt P31652); assay: Inhibition of [3H]5-HT binding to serotonin transporter in rat cortical synaptosomes; format: subcellular, Brain
Outline: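 Radioligand binding to serotonin transporter in rat cortical synaptosomes. Each determination lies within 0.3 log units of the mean.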

[2] = target: T1, 5-hydroxytryptamine receptor 1B (Homo sapiens, UniProt P28222); assay: Intrinsic activity for human 5-hydroxytryptamine 1B receptor in [35S]GTP-gamma-S, assay; format: functional
Outline: (§1)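 [35S]GTPγS binding in recombinant cells with high receptor density expressing the human receptor. Ten-point half-log serial dilution gives the concentration–response. Intrinsic activity is expressed relative to the maximal response of the endogenous agonist 5-HT.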

[3] = target: Serotonin 1 receptors; 5-HT1B & 5-HT1D (Homo sapiens) (UniProt P28222+P28221); assay: Selectivity for human 5-hydroxytryptamine 1D receptor over 5-hydroxytryptamine 1B receptor; format: protein assay
[4] = target: T2, 5-hydroxytryptamine receptor 1D (Homo sapiens, UniProt P28221); assay: Displacement of [3H]5-HT from human 5-hydroxytryptamine 1D receptor expressed in CHO cells; format: cell-based
Outline: (§2)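 Radioligand displacement binding on membranes of cloned human receptors. Each determination lies within 0.3 log units of the mean.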

[5] = target: T1, 5-hydroxytryptamine receptor 1B; assay: Displacement of [3H]5-HT from human 5-hydroxytryptamine 1B receptor expressed in CHO cells; format: cell-based; outline: as §2
[6] = target: T3, 5-hydroxytryptamine receptor 1A (Homo sapiens) (UniProt P08908); assay: Intrinsic activity for human 5-hydroxytryptamine 1A receptor in [35S]GTP-gamma-S, assay; […]; format: functional; outline: as §1
T3 sequence (whole entry): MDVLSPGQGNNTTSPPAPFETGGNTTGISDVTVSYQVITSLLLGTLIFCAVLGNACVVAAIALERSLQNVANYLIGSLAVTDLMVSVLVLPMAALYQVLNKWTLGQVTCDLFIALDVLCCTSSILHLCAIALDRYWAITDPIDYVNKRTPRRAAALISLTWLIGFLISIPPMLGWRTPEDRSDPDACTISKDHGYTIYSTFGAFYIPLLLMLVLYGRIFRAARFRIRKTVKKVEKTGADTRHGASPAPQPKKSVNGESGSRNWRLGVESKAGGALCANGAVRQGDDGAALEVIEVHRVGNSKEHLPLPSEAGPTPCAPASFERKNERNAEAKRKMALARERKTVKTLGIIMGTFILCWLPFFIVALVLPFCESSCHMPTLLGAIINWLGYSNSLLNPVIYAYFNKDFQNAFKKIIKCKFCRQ

[7] = target: T2, 5-hydroxytryptamine receptor 1D; assay: Intrinsic activity for human 5-hydroxytryptamine 1D receptor in [35S]GTP-gamma-S, assay; format: functional; outline: as §1
[8] = target: T4, 5-hydroxytryptamine receptor 1A (Homo sapiens, UniProt P08908); assay: Displacement of [3H]WAY-100635 from human 5-hydroxytryptamine 1A receptor expressed in CHO cells; format: cell-based; outline: as §2
T4 sequence (P08908 whole entry): T3 sequence (whole entry)

D(2) dopamine receptor = D(2) dopamine receptor (Homo sapiens, UniProt P14416); assay: Binding affinity for human dopamine receptor D2
[9] = target: T5, 5-hydroxytryptamine receptor 1F (Homo sapiens, UniProt P30939); assay: Binding affinity for human 5-hydroxytryptamine 1F receptor
T5 sequence (P30939 whole entry): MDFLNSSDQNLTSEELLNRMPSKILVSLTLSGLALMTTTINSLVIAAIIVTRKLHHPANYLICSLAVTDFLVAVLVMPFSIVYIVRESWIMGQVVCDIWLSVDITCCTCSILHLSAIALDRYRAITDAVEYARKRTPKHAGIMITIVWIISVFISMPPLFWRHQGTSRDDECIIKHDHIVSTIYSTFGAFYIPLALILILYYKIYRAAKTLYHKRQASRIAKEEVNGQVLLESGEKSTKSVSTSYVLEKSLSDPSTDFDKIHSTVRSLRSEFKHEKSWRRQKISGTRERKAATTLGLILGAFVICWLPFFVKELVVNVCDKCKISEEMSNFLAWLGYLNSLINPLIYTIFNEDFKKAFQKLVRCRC

[10] = target: 5-hydroxytryptamine receptor 4 (Homo sapiens, UniProt Q13639); assay: Binding affinity for human 5-hydroxytryptamine 4 receptor
[11] = target: T6, Alpha-1B adrenergic receptor (Homo sapiens, UniProt P35368); assay: Binding affinity for human alpha-1B adrenergic receptor
T6 sequence (P35368 whole entry): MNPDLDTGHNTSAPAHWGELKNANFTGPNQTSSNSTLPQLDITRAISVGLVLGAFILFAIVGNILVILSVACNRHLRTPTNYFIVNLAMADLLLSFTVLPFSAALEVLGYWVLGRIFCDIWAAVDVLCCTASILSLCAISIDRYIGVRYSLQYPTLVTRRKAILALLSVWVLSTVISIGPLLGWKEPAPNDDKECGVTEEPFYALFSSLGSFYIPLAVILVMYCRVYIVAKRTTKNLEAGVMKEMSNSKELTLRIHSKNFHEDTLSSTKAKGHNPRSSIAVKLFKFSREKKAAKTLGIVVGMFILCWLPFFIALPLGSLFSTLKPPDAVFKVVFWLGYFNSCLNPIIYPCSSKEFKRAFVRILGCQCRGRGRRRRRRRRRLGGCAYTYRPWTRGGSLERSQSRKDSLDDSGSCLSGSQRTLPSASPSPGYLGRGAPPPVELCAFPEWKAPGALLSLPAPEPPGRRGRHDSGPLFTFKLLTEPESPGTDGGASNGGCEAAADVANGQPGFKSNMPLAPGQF

[12] = target: Beta-2 adrenergic receptor (Homo sapiens, UniProt P07550); assay: Binding affinity for human beta-2 adrenergic receptor
[13] = target: 5-hydroxytryptamine receptor 7 (Homo sapiens, UniProt P34969); assay: Binding affinity for human 5-hydroxytryptamine 7 receptor
[14] = target: T7, 5-hydroxytryptamine receptor 2C (Homo sapiens, UniProt P28335); assay: Binding affinity for human 5-hydroxytryptamine 2C receptor
T7 sequence (P28335 whole entry): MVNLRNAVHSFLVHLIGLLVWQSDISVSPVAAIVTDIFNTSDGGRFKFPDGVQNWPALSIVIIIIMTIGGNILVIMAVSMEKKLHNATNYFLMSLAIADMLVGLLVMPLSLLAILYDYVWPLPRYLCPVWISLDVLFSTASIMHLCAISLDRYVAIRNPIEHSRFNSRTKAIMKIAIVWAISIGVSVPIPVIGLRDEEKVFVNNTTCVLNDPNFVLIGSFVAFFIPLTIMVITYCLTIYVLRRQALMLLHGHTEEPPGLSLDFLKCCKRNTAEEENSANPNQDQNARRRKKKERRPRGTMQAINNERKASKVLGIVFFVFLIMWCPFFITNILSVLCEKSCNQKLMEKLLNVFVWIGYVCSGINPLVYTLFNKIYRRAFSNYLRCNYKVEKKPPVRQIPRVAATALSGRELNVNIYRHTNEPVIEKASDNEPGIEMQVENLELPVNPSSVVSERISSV
Outline: (§3)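 Radioligand displacement binding on cloned human receptors. Each determination lies within 0.3 log units of the mean.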

[15] = target: 5-hydroxytryptamine receptor 6 (Homo sapiens, UniProt P50406); assay: Binding affinity for human 5-hydroxytryptamine 6 receptor
[16] = target: 5-hydroxytryptamine receptor 1E (Homo sapiens, UniProt P28566); assay: Binding affinity for human 5-hydroxytryptamine 1E receptor
[17] = target: 5-hydroxytryptamine receptor 2B (Homo sapiens, UniProt P41595); assay: Binding affinity for human 5-hydroxytryptamine 2B receptor
[18] = target: T2, 5-hydroxytryptamine receptor 1D
D(3) dopamine receptor = D(3) dopamine receptor (Homo sapiens, UniProt P35462); assay: Binding affinity for human dopamine receptor D3
[19] = target: 5-hydroxytryptamine receptor 2A (Homo sapiens, UniProt P28223); assay: Binding affinity for human 5-hydroxytryptamine 2A receptor; outline: as §3
[20] = target: 5-hydroxytryptamine receptor 5A (Homo sapiens, UniProt P47898); assay: Binding affinity for human 5-hydroxytryptamine 5A receptor; outline: as §3
D(4) dopamine receptor = target: T8, D(4) dopamine receptor (Homo sapiens, UniProt P21917); assay: Binding affinity for human dopamine receptor D4
T8 sequence (P21917 whole entry): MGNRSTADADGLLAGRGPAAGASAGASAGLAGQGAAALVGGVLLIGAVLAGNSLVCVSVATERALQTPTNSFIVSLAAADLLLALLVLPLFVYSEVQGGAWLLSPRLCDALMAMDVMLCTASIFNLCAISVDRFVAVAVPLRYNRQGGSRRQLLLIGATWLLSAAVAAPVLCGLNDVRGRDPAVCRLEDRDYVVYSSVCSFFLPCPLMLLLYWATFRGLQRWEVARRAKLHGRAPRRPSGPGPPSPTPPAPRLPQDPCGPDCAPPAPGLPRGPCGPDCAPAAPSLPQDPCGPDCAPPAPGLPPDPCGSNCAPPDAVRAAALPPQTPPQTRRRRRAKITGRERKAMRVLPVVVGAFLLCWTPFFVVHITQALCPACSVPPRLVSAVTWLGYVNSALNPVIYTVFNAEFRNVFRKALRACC

[21] = target: T1, 5-hydroxytryptamine receptor 1B
[22] = target: T2, 5-hydroxytryptamine receptor 1D; remark: listed apart in the source
[23] = target: T3, 5-hydroxytryptamine receptor 1A (Homo sapiens)
[24] = target: T3, 5-hydroxytryptamine receptor 1A (Homo sapiens); assay: Intrinsic activity for human 5-hydroxytryptamine 1A receptor in [35S]GTP-gamma-S, assay; format: functional; outline: as §1

T1 sequence (P28222 whole entry): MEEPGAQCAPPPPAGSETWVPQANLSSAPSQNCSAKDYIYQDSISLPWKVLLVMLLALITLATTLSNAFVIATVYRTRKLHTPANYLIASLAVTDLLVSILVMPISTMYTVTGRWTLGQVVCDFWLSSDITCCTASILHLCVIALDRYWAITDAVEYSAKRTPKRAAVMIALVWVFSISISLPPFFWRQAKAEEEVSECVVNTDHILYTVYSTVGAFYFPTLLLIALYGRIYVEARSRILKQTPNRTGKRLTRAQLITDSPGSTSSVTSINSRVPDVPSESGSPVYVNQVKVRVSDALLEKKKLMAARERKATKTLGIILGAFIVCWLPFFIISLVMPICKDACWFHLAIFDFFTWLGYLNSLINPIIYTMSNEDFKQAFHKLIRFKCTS
Sodium-dependent serotonin transporter, sequence (P31652 whole entry): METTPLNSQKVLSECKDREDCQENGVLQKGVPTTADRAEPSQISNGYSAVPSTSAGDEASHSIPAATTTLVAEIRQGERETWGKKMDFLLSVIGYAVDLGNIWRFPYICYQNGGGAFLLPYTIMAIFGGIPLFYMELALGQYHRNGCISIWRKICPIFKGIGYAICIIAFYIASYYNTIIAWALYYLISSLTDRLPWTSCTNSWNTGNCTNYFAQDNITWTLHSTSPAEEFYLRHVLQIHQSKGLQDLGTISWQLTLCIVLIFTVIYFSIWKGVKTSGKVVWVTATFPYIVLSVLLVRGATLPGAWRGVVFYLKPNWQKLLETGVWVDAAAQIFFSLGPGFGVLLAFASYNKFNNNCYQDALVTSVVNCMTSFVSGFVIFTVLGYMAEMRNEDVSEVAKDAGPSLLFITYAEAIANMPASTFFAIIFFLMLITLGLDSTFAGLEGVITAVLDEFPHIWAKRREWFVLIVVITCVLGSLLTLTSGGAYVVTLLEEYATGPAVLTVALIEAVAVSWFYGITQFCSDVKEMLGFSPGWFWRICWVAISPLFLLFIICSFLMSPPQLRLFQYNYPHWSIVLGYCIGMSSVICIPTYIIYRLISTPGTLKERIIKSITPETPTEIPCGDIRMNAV
T2 sequence (P28221 whole entry): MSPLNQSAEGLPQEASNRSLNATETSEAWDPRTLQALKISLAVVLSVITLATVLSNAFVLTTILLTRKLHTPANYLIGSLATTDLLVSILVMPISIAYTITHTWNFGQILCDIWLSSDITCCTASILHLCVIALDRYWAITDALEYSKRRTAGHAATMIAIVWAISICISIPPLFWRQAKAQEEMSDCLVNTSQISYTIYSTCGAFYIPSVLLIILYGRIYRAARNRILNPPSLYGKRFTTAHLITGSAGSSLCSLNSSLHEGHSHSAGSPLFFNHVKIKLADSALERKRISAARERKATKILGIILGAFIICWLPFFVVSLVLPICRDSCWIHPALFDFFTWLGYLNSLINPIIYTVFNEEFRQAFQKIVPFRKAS
5-hydroxytryptamine receptor 6, sequence (P50406 whole entry): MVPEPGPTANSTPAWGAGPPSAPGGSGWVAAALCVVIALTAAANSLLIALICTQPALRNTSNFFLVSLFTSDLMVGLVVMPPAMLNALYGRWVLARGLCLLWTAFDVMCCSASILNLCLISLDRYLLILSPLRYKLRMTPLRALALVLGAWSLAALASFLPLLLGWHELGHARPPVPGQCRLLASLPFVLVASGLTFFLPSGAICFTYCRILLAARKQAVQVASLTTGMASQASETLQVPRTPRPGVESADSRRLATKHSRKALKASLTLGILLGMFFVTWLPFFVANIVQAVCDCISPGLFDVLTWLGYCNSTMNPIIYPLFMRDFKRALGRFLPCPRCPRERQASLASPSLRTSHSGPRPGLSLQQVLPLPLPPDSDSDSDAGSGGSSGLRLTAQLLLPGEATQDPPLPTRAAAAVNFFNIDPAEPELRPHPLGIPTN
D(3) dopamine receptor, sequence (P35462 whole entry): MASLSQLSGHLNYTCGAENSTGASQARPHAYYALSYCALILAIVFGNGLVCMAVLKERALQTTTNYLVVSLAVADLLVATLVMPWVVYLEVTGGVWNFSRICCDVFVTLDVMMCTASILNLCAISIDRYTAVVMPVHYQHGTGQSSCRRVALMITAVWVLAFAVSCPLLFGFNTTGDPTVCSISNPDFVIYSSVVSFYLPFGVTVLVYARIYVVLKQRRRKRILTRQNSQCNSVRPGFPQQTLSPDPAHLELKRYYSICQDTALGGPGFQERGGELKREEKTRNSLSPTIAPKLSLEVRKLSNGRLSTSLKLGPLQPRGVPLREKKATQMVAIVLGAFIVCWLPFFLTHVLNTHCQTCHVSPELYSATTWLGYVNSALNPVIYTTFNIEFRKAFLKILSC
5-hydroxytryptamine receptor 7, sequence (P34969 whole entry): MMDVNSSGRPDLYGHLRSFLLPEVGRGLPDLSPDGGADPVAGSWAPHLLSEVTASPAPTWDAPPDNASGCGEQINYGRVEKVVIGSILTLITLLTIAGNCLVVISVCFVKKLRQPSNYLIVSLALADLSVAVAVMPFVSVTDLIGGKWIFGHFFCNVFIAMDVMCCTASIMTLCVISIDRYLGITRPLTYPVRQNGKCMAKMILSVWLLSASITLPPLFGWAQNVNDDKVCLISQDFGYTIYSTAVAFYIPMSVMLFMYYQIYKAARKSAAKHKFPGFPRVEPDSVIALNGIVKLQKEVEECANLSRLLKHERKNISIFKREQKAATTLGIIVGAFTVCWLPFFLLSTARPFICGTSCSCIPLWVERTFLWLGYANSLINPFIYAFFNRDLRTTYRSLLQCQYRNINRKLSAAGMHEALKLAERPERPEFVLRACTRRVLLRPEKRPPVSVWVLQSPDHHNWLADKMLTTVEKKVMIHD
5-hydroxytryptamine receptor 2B, sequence (P41595 whole entry): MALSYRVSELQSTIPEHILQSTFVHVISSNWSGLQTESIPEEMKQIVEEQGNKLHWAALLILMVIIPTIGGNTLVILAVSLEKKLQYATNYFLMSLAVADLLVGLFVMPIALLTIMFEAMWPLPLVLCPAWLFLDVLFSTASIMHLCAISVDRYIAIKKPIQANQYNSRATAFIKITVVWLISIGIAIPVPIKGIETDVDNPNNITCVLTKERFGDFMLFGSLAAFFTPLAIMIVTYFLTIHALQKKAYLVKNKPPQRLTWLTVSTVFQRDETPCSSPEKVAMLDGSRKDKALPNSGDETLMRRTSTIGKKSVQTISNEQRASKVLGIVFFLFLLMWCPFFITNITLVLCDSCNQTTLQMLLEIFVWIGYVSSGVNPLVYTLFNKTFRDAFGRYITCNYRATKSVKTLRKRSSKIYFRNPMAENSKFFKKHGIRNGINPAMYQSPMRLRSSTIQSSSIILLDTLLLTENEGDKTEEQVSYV
5-hydroxytryptamine receptor 4, sequence (Q13639 whole entry): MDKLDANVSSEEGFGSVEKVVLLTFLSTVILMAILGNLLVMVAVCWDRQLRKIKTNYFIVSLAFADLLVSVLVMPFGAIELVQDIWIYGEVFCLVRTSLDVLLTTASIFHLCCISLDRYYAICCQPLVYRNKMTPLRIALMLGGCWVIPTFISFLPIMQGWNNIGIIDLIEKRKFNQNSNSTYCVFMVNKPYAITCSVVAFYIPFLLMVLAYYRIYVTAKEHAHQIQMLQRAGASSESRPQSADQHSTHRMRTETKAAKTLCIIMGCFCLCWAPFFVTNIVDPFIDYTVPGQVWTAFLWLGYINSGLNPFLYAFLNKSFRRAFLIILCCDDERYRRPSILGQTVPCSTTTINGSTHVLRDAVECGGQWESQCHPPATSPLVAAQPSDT
5-hydroxytryptamine receptor 2A, sequence (P28223 whole entry): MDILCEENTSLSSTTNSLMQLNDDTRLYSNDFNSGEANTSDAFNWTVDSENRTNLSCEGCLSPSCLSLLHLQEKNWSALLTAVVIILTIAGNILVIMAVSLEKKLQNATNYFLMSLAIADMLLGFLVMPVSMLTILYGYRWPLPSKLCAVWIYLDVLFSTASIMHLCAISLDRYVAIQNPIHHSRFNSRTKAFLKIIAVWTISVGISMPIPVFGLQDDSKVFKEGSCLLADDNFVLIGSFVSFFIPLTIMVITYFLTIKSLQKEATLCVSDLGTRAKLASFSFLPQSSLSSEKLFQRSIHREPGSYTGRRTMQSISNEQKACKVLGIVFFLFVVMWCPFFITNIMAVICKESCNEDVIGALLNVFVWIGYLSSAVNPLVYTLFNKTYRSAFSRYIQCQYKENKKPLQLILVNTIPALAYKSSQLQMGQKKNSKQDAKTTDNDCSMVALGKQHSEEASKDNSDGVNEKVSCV
5-hydroxytryptamine receptor 5A, sequence (P47898 whole entry): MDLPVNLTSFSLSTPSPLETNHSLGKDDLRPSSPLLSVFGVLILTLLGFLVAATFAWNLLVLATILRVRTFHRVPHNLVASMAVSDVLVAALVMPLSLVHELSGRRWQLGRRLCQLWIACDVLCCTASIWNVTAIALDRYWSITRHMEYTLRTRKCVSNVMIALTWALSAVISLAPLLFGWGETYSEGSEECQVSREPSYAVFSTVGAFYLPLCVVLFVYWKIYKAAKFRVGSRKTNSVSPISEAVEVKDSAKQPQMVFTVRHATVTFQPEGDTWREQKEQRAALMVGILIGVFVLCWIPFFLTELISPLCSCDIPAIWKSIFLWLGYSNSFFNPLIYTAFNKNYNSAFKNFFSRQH
Beta-2 adrenergic receptor, sequence (P07550 whole entry): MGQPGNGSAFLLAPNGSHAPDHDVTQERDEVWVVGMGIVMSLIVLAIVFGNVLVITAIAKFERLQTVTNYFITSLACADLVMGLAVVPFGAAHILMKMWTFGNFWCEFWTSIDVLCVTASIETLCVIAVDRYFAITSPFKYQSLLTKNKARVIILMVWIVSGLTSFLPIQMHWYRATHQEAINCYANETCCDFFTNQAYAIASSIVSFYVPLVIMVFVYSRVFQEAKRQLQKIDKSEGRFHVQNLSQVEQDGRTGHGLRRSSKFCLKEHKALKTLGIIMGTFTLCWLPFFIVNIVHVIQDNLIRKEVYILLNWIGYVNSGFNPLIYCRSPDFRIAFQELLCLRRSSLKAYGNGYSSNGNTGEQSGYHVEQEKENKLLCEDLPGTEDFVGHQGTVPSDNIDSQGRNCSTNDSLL

Structure (SMILES)	Ki [1]	Selectivity [3]	Ki [4]	Ki [5]	Ki [8]	also measured
Cc1ccc2c(OCCN3CCN(Cc4cccc5[nH]cnc45)CC3)cccc2n1	794 nM	251	0.251 nM	63.1 nM	158 nM	IA [2]: 0.3; IA [6]: 0; IA [7]: 0.5
Cc1ccc2c(OCCN3CCN(Cc4cccc5cccnc45)CC3)cccc2n1	316 nM	251	0.794 nM	200 nM	316 nM	Ki (D(2) dopamine receptor): 3160 nM; Ki [9]: 2000 nM; Ki [10]: > 5010 nM; IA [2]: 0.3; Ki [11]: 1000 nM; IA [6]: 0; Ki [12]: 2000 nM; Ki [13]: 501 nM; Ki [14]: 3160 nM; Ki [15]: > 10000 nM; Ki [16]: > 10000 nM; Ki [17]: 1260 nM; IA [18]: 0; Ki (D(3) dopamine receptor): 1000 nM; Ki [19]: > 2510 nM; Ki [20]: 3160 nM; Ki (D(4) dopamine receptor): > 10000 nM
COc1ccc(CN2CCN(CCOc3cccc4nc(C)ccc34)CC2)cc1[N+](=O)[O-]	–	16	20 nM	316 nM	398 nM	–
Cc1ccc2c(OCCN3CCN(Cc4ccc(C)c([N+](=O)[O-])c4)CC3)cccc2n1	50.1 nM	40	2 nM	79.4 nM	39.8 nM	–
Cc1ccc2c(OCCN3CCN(Cc4ccc(Cl)c(Cl)c4)CC3)cccc2n1	501 nM	1	2510 nM	2000 nM	> 10000 nM	–
Cc1ccc2c(OCCN3CCN(Cc4ccc5c(c4)NC(=O)CO5)CC3)cccc2n1	25.1 nM	10	10 nM	100 nM	63.1 nM	–
COc1ccc(NC(=O)c2ccc(-c3ccc(-c4noc(C)n4)cc3C)cc2)cc1N1CCN(C)CC1	–	–	–	–	–	IA [2]: 0.47; IA [7]: 0.86
Cc1ccc2c(OCCN3CCN(Cc4ccc(O)c(N)c4)CC3)cccc2n1	–	158	1.58 nM	251 nM	> 1260 nM	–
Cc1ccc2c(OCCN3CCC(Cc4ccc5c(c4)NC(=O)CO5)CC3)cccc2n1	–	–	1.58 nM	–	–	–
Cc1ccc2c(OCCN3CCN(Cc4cccc5cc[nH]c45)CC3)cccc2n1	398 nM	126	3.16 nM	398 nM	398 nM	IA [2]: 0.1; IA [6]: 0; IA [7]: 0.5
NCCc1c[nH]c2ccc(O)cc12	–	–	–	–	–	IA [21]: 1; IA [22]: 1; IA [23]: 1
Cc1ccc2c(OCCN3CCN(Cc4c(Cl)cccc4Cl)CC3)cccc2n1	1260 nM	–	> 10000 nM	> 10000 nM	> 10000 nM	–
Cc1ccc2c(OCCN3CCN(Cc4ccc(F)c([N+](=O)[O-])c4)CC3)cccc2n1	316 nM	32	7.94 nM	251 nM	501 nM	–
Cc1ccc2c(OCCN3CCN(Cc4ccc5[nH]ccc5c4)CC3)cccc2n1	–	50	3.16 nM	158 nM	1000 nM	–
Cc1ccc2c(OCCN3CCN(Cc4cccc5ncncc45)CC3)cccc2n1	–	126	2.51 nM	316 nM	398 nM	–
Cc1ccc2c(OCCN3CCN(Cc4ccc(Cl)c([N+](=O)[O-])c4)CC3)cccc2n1	200 nM	40	5.01 nM	200 nM	63.1 nM	–
CN1CCN(c2cc3c(cc2Cl)CCN3C(=O)Nc2ccc(-c3ccncc3)c3ccccc23)CC1	–	–	–	–	–	IA [24]: 0.44
Cc1ccc2c(OCCN3CCN(Cc4cc(Cl)ccc4Cl)CC3)cccc2n1	1260 nM	158	3.98 nM	631 nM	79.4 nM	–
Cc1ccc2c(OCCN3CCN(Cc4ccc(O)c([N+](=O)[O-])c4)CC3)cccc2n1	1000 nM	40	10 nM	398 nM	794 nM	–
Cc1ccc2c(OCCN3CCN(Cc4cccc5ncccc45)CC3)cccc2n1	–	100	2.51 nM	251 nM	398 nM	–

— ChEMBL document CHEMBL1139504, “Discovery of the first potent, selective 5-hydroxytryptamine1D receptor antagonist” (J Med Chem, 2005)
